Test results published in ChEMBL document CHEMBL4196108, “5-Aroylindoles Act as Selective Histone Deacetylase 6 Inhibitors Ameliorating Alzheimer's Disease Phenotypes” (J Med Chem, 2018).
Calls of active or inactive are those of the source. No cut-off for these calls is given here.

Tests used:
[1] = molecular target: T1, Protein deacetylase HDAC6 (Homo sapiens, UniProt Q9UBN7); assay: Inhibition of human HDAC6 using RHKKAc peptide as substrate
T1 sequence (Q9UBN7 whole entry): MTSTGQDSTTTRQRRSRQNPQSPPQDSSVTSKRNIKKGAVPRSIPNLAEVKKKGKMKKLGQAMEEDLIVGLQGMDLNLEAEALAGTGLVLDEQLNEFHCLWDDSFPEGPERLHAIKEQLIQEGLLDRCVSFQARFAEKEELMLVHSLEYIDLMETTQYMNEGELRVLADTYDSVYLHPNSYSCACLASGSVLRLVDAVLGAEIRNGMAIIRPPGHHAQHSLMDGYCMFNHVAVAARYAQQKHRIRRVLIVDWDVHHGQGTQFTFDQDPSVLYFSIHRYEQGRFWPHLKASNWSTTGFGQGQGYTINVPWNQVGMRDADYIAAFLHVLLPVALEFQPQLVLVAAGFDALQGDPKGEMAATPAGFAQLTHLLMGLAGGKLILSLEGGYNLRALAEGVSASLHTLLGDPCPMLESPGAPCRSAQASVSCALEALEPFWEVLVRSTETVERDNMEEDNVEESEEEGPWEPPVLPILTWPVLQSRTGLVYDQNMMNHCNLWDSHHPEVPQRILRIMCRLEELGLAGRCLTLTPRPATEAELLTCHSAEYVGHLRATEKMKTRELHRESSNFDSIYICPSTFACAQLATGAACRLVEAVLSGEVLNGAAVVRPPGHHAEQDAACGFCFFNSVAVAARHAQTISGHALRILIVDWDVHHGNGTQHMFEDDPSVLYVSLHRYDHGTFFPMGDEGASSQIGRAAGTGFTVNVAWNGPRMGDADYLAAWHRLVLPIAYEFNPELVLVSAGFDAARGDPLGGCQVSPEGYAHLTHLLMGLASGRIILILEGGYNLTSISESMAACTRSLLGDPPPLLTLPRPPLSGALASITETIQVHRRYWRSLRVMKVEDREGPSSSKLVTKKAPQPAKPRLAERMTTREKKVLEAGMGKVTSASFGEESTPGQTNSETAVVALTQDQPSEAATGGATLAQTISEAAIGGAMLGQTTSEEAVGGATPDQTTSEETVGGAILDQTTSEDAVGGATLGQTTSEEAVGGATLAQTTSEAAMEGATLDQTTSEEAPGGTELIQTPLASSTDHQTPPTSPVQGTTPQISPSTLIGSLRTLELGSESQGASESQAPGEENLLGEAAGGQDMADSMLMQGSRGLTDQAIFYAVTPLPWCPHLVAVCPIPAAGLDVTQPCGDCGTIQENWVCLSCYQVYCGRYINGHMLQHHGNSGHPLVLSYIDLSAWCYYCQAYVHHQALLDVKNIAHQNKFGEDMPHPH

[2] = molecular target: T2, Protein deacetylase HDAC6 (Homo sapiens) (UniProt Q9UBN7); assay: Inhibition of HDAC6 in human SH-SY5Y cells transfected with pCAX FLAG APP and pRK5-EGFP-Tau P301L plasmids assessed as inhibition of Tau P301L mutant phosphorylation at Ser396 residue at 1 uM after 24 hrs by Western blot analysis; assay type: cell-based
T2 sequence (whole entry): T1 sequence (Q9UBN7 whole entry)
How it was run: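 SH-SY5Y or Neuro-2a cells cotransfected 24 h with pCAX APP695 and pRK5-EGFP-Tau P301L, then treated 24 h at 1 µM. 20 µg lysate protein immunoblotted for APP and phospho-tau Ser396/Ser404. Mean ± STD of three independent experiments; Student's t-test.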

[3] = molecular target: T2, Protein deacetylase HDAC6 (Homo sapiens); assay: Inhibition of HDAC6 in human SH-SY5Y cells transfected with pCAX FLAG APP and pRK5-EGFP-Tau P301L plasmids assessed as suppression of phosphorylated tau P301L mutant-induced apoptosis by measuring accumulation at sub-G1 phase at 0.1 uM after 24 hrs by propidium iodide staining-based flow cytometry (reference value: 22.01%); assay type: cell-based; design: scale not given: the % may be the effect or the level left
[4] = molecular target: T2, Protein deacetylase HDAC6 (Homo sapiens); assay: Inhibition of HDAC6 binding to HSP90 in human SH-SY5Y cells transfected with pCAX FLAG APP and pRK5-EGFP-Tau P301L plasmids at 1 uM after 24 hrs by coimmunoprecipitation analysis; assay type: cell-based
How it was run: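 SH-SY5Y and Neuro-2a cells cotransfected 24 h with APP695/Tau P301L plasmids, treated 24 h at 1 µM (ACY-1215 reference). 30 µg lysate immunoprecipitated overnight at 4 °C with anti-HDAC6 or anti-acetyl-lysine antibodies plus protein A/G beads, run on 8% SDS-PAGE, probed for Hsp90; Hsp70 by immunoblot. Three independent experiments.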

[5] = molecular target: T2, Protein deacetylase HDAC6 (Homo sapiens); assay: Inhibition of HDAC6 in human SH-SY5Y cells transfected with pCAX FLAG APP and pRK5-EGFP-Tau P301L plasmids assessed as increase in coimmunoprecipitation of ubiquitin with phosphorylated tau at Ser396 residue at 1 uM after 24 hrs; assay type: cell-based
How it was run: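 In APP695/Tau P301L-cotransfected SH-SY5Y cells treated 24 h at 1 µM, lysates (30 µg) were immunoprecipitated with anti-ubiquitin antibody and protein A/G beads overnight at 4 °C, then immunoblotted for phospho-tau Ser396 after 8% SDS-PAGE.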

Mus musculus [6] = assay: In vivo inhibition of HDAC6 in 3xTg-AD transgenic mouse brain hippocampal CA1 region assessed as downregulation of scopolamine-mediated increase in Tau phosphorylation at Ser404 residue at 50 mg/kg, po administered daily for 3 months by immunohistochemical analysis; assay type: functional, organism-based
How it was run: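 Female 3xTg-AD mice, standard diet to 6 months of age, then 50 mg/kg orally once daily for three months; memantine 30 mg/kg in water as comparator. Brains removed and hippocampal CA1 sections immunostained for acetyl-α-tubulin and phospho-tau Ser396 and Ser404. Mean ± STD; one-way ANOVA.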

[7] = Drug uptake in Sprague-Dawley rat brain at 50 mg/kg, po after 1 hr by HPLC-MS/MS analysis; assay type: ADME, organism-based; details: read-out: Drug uptake
[8] = Toxicity in Balb/c mouse assessed as survival rate at 100 mg/kg, ip qd administered for 6 days followed by 1 week recovery (reference value: 100%); assay type: organism-based; details: in vivo
Mus musculus [9] = assay: In vivo inhibition of HDAC6 in 3xTg-AD transgenic mouse brain hippocampal CA1 region assessed as downregulation of scopolamine-mediated increase in Tau phosphorylation at Ser404 residue at 50 mg/kg, po administered daily for 3 months by Western blot analysis; assay type: functional, organism-based
How it was run: (§1)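 Female 3xTg-AD mice, fed standard diet to 6 months of age, then dosed orally at 50 or 100 mg/kg once daily for three months. Brains removed; hippocampal tissue lysates immunoblotted for acetyl-α-tubulin and phospho-tau Ser396 and Ser404. Mean ± STD; one-way ANOVA.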

Mus musculus [10] = assay: In vivo inhibition of HDAC6 in scopolamine-treated 3xTg-AD transgenic mouse brain hippocampal CA1 region assessed as increase in acetyl-alpha-tubulin level at 50 mg/kg, po by Western blot analysis; assay type: functional, organism-based; how it was run: as §1
[11] = Toxicity in Balb/c mouse assessed as survival rate at 500 mg/kg, ip qd administered for 6 days followed by 1 week recovery (reference value: 100%); assay type: organism-based; details: in vivo
Mus musculus [12] = assay: In vivo inhibition of HDAC6 in 3xTg-AD transgenic mouse brain hippocampal CA1 region assessed as downregulation of Tau phosphorylation at Ser396 residue at 50 mg/kg, po administered daily for 3 months by Western blot analysis

Row | SMILES | IC50 [1] [nM] | inhibition [2] | Activity [3] [%] | inhibition [4] | inhibition [5] | inhibition (Mus musculus [6]) | concentration at 1 h [7] [ng/g] | survival [8] [%] | inhibition (Mus musculus [9]) | inhibition (Mus musculus [10]) | survival [11] [%] | inhibition (Mus musculus [12])
1 | O=C(NO)c1ccc(Cn2ccc3cc(C(=O)c4ccc(F)cc4)ccc32)cc1 | 9.25 | Active |  |  |  |  |  |  |  |  |  | 
2 | COc1ccc(C(=O)c2ccc3c(ccn3Cc3ccc(C(=O)NO)cc3)c2)cc1 | 3.92 | Active | 13.5 | Active | Active | Active | 10.4 | 100 | Active | Active | 100 | Active
3 | O=C(NO)c1ccc(Cn2ccc3cc(C(=O)c4ccc(Cl)cc4)ccc32)cc1 | 6.73 | Active |  |  |  |  |  |  |  |  |  | 
